Experiments:
Punta Toro virus = assay: Antiviral activity against Punta Toro virus in Vero cells assessed as reduction of virus plaque formation after 7 days; format: functional, organism-based; conditions: 168 h
Human respirovirus 3 = assay: Antiviral activity against parainfluenza 3 virus in Vero cells assessed as reduction of virus plaque formation after 7 days; format: functional, organism-based; conditions: Human respirovirus 3, Vero, 168 h
[1] = system: Mammalian orthoreovirus 1; assay: Antiviral activity against reovirus1 virus in Vero cells assessed as reduction of virus plaque formation after 7 days; format: functional, organism-based; conditions: Mammalian orthoreovirus 1, Vero, 168 h
Sindbis virus = assay: Antiviral activity against sindbis virus in Vero cells assessed as reduction of virus plaque formation after 7 days; format: functional, organism-based; conditions: 168 h
Coxsackievirus B4 = assay: Antiviral activity against coxsackie B4 virus in HeLa cells assessed as reduction of virus plaque formation after 7 days; format: functional, organism-based; conditions: Enterovirus B, 168 h
SW-620 = assay: Growth inhibition of SW620 cells after 72 hrs by MTT assay; format: functional, cell-based; conditions: Homo sapiens, SW-620, 72 h
Method in brief: (§1)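 Tumor lines grown as monolayers in DMEM with 10% FBS, 2 mM L-glutamine and penicillin. Freshly diluted compounds added, solvent tested at matching concentrations; after 72 h growth measured by MTT. IC50 obtained by linear regression of concentrations bracketing 50% growth; mean of three separate experiments.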

[2] = Growth inhibition of human Molt4/C8 cells after 72 hrs by MTT assay; format: functional, cell-based; conditions: MOLT-4, 72 h
MCF7 = assay: Growth inhibition of MCF7 cells after 72 hrs by MTT assay; format: functional, cell-based; conditions: Homo sapiens, MCF7, 72 h; method in brief: as §1
Human betaherpesvirus 5 [3] = assay: Antiviral activity against human cytomegalovirus Davis in HEL cells assessed as reduction of plaque formation after 7days; format: functional, organism-based; conditions: Human betaherpesvirus 5, Davis, 168 h
Method in brief: (§2)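 Confluent HEL fibroblasts infected with HCMV (Davis or AD-169) at 100 PFU per well; after 2 h adsorption, residual virus removed and medium with serial compound concentrations added (duplicate wells). Incubated 7 days; EC50 taken as concentration reducing plaque formation by 50%.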

MIA PaCa-2 = assay: Growth inhibition of MiaPaCa2 cells after 72 hrs by MTT assay; format: functional, cell-based; conditions: Homo sapiens, MIA PaCa-2, 72 h; method in brief: as §1
[4] = Cytotoxicity against HEL cells assessed as cell growth after 7 days; format: cell-based; conditions: human
HeLa = assay: Growth inhibition of HeLa cells after 72 hrs by MTT assay; format: functional, cell-based; conditions: Homo sapiens; method in brief: as §1
Human alphaherpesvirus 3 [5] = assay: Antiviral activity against thymidine kinase deficient Varicella-Zoster virus 07/1 assessed as reduction of plaque formation; format: functional, organism-based; conditions: Human alphaherpesvirus 3, 07/1
Method in brief: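 Plaque reduction assay in HEL cells against TK+ (OKA) and TK- (07/1) VZV strains; virus input 100 PFU; EC50 as concentration giving 50% plaque reduction.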

Human alphaherpesvirus 3 [6] = assay: Antiviral activity against thymidine kinase expressing Varicella-Zoster virus OKA assessed as reduction of plaque formation; format: functional, organism-based; conditions: Human alphaherpesvirus 3, OKA
HEp-2 = assay: Growth inhibition of Hep2 cells after 72 hrs by MTT assay; format: functional, cell-based; conditions: Homo sapiens, HEp-2, 72 h; method in brief: as §1
Human betaherpesvirus 5 [7] = assay: Antiviral activity against human cytomegalovirus AD169 in HEL cells assessed as reduction of plaque formation after 7 days; format: functional, organism-based; conditions: Human betaherpesvirus 5, AD169, HEL, 168 h; method in brief: as §2
CCRF-CEM = assay: Growth inhibition of human CEM cells after 72 hrs by MTT assay; format: functional, cell-based
[8] = Cytotoxicity against HEL cells assessed as cell morphology after 7 days; format: cell-based; conditions: human
Method in brief: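 Uninfected confluent HEL cultures exposed to compounds; MCC recorded as lowest concentration producing a microscopically detectable alteration of normal cell morphology at day 7.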

L1210 = assay: Growth inhibition of mouse L1210 cells after 72 hrs by MTT assay; format: functional, cell-based; conditions: L1210, 72 h

Compound | EC50 (Punta Toro virus) [µM] | EC50 (Human respirovirus 3) [µM] | EC50 [1] [µM] | EC50 (Sindbis virus) [µM] | EC50 (Coxsackievirus B4) [µM] | IC50 (SW-620) [µM] | IC50 [2] [µM] | IC50 (MCF7) [µM] | EC50 (Human betaherpesvirus 5 [3]) [µM] | IC50 (MIA PaCa-2) [µM] | CC50 at 168 h [4] [µM] | IC50 (HeLa) [µM] | EC50 (Human alphaherpesvirus 3 [5]) [µM] | EC50 (Human alphaherpesvirus 3 [6]) [µM] | IC50 (HEp-2) [µM] | EC50 (Human betaherpesvirus 5 [7]) [µM] | IC50 (CCRF-CEM) [µM] | MCC at 168 h [8] [µM] | IC50 (L1210) [µM]
NC(=O)c1ncn([C@@H]2O[C@H](CO)[C@@H](O)[C@H]2O)n1 [RIBAVIRIN] | 150 | 150 | 250 | 50 | 150 |  |  |  |  |  |  |  |  |  |  |  |  |  | 
COc1cc(/C=C(\C)c2ccc(F)cc2)nc(OC)n1 | 40 | > 40 | > 40 | > 40 | > 40 | 56 | > 200 | 16 | > 20 | > 100 | 88 | 17 | > 20 | > 20 | 20 | > 20 | 74 | 100 | > 200
COc1nc(OC)c(Br)c(C(Br)Br)n1 | > 40 | 40 | > 40 | 40 | > 40 | 0.4 | 8.5 | 6 | > 20 | 2 | 1.7 | 1 | 10.5 | 8.8 | 2 | > 20 | 7.1 | 100 | 8.8
Nc1ncnc2c1ncn2C[C@H](O)CO [(S)-DHPA] | > 250 | > 250 | > 250 | > 250 | > 250 |  |  |  |  |  |  |  |  |  |  |  |  |  | 
COc1nc(C)c(Br)c(OC)n1 | > 200 | > 200 | > 200 | > 200 | > 200 | > 100 | > 200 | > 100 | > 100 | > 100 | 18 | > 100 | 88 | > 100 | > 100 | > 100 | > 200 | ≥ 100 | > 200
CC(=O)OC(C)(Cc1cc(O)nc(O)n1)Cc1ccccc1F (stereo not drawn) | > 124 | > 124 | > 124 | > 124 | > 200 | > 200 | > 200 | > 200 | > 100 | > 200 | > 100 | > 200 | > 100 | > 100 | > 200 | > 100 | > 200 | > 100 | > 200
COc1cc(CC(C)(O)CF)nc(OC)n1 (stereo not drawn) | > 200 | > 200 | > 200 | > 200 | > 200 | > 200 | > 200 | > 200 | > 100 | > 200 | > 100 | > 200 | > 100 | > 100 | > 200 | > 100 | > 200 | > 100 | > 200
COc1cc(/C=C(/O)c2ccc(F)cc2)nc(OC)n1 | > 200 | > 200 | > 200 | 200 | 24 | ≥ 100 | > 200 | ≥ 100 | 38 | > 100 | > 100 | > 100 | > 20 | > 100 | > 100 | > 100 | 192 | > 100 | > 200
COc1nc(CC(C)(O)c2ccc(F)cc2)c(C)c(OC)n1 (stereo not drawn) | > 200 | > 200 | > 200 | > 200 | > 40 | ≥ 100 | 144 | 38 | 20 | 65 | > 100 | 35 | 45 | 80 | 43 | 45 | 136 | > 100 | 195
